Laboratory results as given in ChEMBL document CHEMBL4765405, “Design, synthesis and biological activities of novel pleuromutilin derivatives with a substituted triazole moiety as potent antibacterial agents” (Eur J Med Chem, 2020).
Converted amounts (≈) assume the structure as drawn. The source made the active and inactive calls. The calls are words filed in the database; no cut-off is given here.

Tests used:
[1] = test system: Staphylococcus aureus; experiment: Bactericidal activity against Staphylococcus aureus AD3 preincubated 16 to 20 hrs followed by subculturing and measured after over night; type: functional
Procedure, shortened: (§1)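 MBC by CLSI broth microdilution on the same strain panel: S. aureus ATCC 43300, ATCC 29213, clinical isolates AD3 and 144, E. coli ATCC 25922; ATCC 43300 served as QC strain.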

[2] = target: Cytochrome P450 3A4 (Homo sapiens, UniProt P08684); experiment: Inhibition of CYP3A4 in human liver microsomes using testosterone as substrate preincubated for 5 mins followed by NADPH addition and measured after 5 mins by LC-MS/MS analysis; type: ADME
[3] = test system: Staphylococcus aureus; experiment: Antibacterial activity against methicillin-resistant Staphylococcus aureus ATCC 43300 assessed as post antibacterial effect at 4 time of MIC concentration preincubated for 2 hrs followed by compound washout further incubated with fresh medium and measured for 6 hrs; type: functional
[4] = Ratio of MBC for bactericidal activity against methicillin-resistant Staphylococcus aureus ATCC 43300 to MIC for antibacterial activity against methicillin-resistant Staphylococcus aureus ATCC 4330; type: functional
[5] = test system: RAW264.7; experiment: Cytotoxicity against mouse RAW264.7 cells assessed as reduction in cell viability at 8 ug/ml after 16 hrs by MTT assay; type: cell-based; conditions: raw264.7, 16 h, dose 8 µg/ml
Procedure, shortened: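 RAW 264.7 macrophage viability read by MTT assay after exposure at 8 μg/mL.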

[6] = test system: Staphylococcus aureus; experiment: Antibacterial activity against methicillin-resistant Staphylococcus aureus ATCC 43300 infected in ICR/Swiss mouse model of neutropenic thigh infection assessed as reduction in bacterial load at 20 mg/kg, iv and measured after 24 hrs; type: functional
Procedure, shortened: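 Mice made neutropenic by intraperitoneal cyclophosphamide; the negative control group received 0.9% saline intraperitoneally. Thigh muscle was inoculated with about 10^7 CFU/mL MRSA. Dose 20 mg/kg, with tiamulin as comparator and an untreated control. Read-out was thigh bacterial load (log10 CFU/g), n = 6/group.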

[7] = test system: Staphylococcus aureus; experiment: Bactericidal activity against methicillin-resistant Staphylococcus aureus ATCC 43300 assessed as reduction in bacterial growth at > 4 time of MIC concentration preincubated up to 24 hrs followed by subculturing and measured after 20 hrs by time-kill assay; type: functional; set-up: scale not given: the % may be the effect or the level left; conditions: time hrs <=44
[8] = test system: Staphylococcus aureus; experiment: Antibacterial activity against methicillin-resistant Staphylococcus aureus ATCC 43300 infected in ICR/Swiss mouse systemic infection model assessed as survival rate at 30 mg/kg, ip after 7 days relative to control; type: functional; conditions: ATCC 43300, ip, 168 h, time 7 day
Procedure, shortened: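 MRSA systemic infection model in mice. Dose 30 mg/kg with tiamulin as comparator and an untreated infected control. Survival was recorded after 7 days of administration.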

[9] = test system: Staphylococcus aureus; experiment: Antibacterial activity against methicillin-resistant Staphylococcus aureus ATCC 43300 assessed as post antibacterial effect at 2 time of MIC concentration preincubated for 2 hrs followed by compound washout further incubated with fresh medium and measured for 6 hrs; type: functional
[10] = test system: Staphylococcus aureus; experiment: Antibacterial activity against Staphylococcus aureus AD3 after 24 hrs by CLSI based broth micro dilution method; type: functional
Procedure, shortened: (§2)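 CLSI broth microdilution MIC against S. aureus ATCC 43300 (MRSA), ATCC 29213, clinical isolates AD3 and 144 (Guangdong Province), and E. coli ATCC 25922; ATCC 43300 served as QC strain, with the CLSI quality control range as reference.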

[11] = test system: Staphylococcus aureus; experiment: Bactericidal activity against Staphylococcus aureus 144 preincubated 16 to 20 hrs followed by subculturing and measured after over night; type: functional; procedure, shortened: as §1
[12] = test system: Staphylococcus aureus; experiment: Bactericidal activity against methicillin-resistant Staphylococcus aureus ATCC 43300 preincubated 16 to 20 hrs followed by subculturing and measured after over night; type: functional
Procedure, shortened: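 MBC determined by the CLSI broth microdilution method against MRSA ATCC 43300, with ATCC 43300 also serving as the QC strain. Pleuromutilin and tiamulin were reference drugs.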

[13] = test system: Staphylococcus aureus; experiment: Antibacterial activity against methicillin-resistant Staphylococcus aureus ATCC 43300 after 24 hrs by CLSI based broth micro dilution method; type: functional
Procedure, shortened: (§3)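 Broth microdilution run per CLSI. MRSA ATCC 43300 served as the QC strain, with the CLSI QC range as reference. S. aureus AD3 and 144 are clinical isolates from Guangdong Province. Pleuromutilin and tiamulin were run as reference drugs.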

[14] = test system: Staphylococcus aureus; experiment: Bactericidal activity against methicillin-resistant Staphylococcus aureus ATCC 43300 assessed as reduction in bacterial growth at MIC concentration preincubated up to 24 hrs followed by subculturing and measured after 20 hrs by time-kill assay; type: functional, organism-based; conditions: time hrs <=44
[15] = test system: Escherichia coli; experiment: Antibacterial activity against Escherichia coli ATCC 25922 after 24 hrs by CLSI based broth micro dilution method; type: functional; procedure, shortened: as §2
[16] = test system: Staphylococcus aureus; experiment: Antibacterial activity against Staphylococcus aureus 144 after 24 hrs by CLSI based broth micro dilution method; type: functional; procedure, shortened: as §3
[17] = test system: Staphylococcus aureus; experiment: Antibacterial activity against Staphylococcus aureus ATCC 29213 after 24 hrs by CLSI based broth micro dilution method; type: functional; procedure, shortened: as §3
[18] = test system: Escherichia coli; experiment: Bactericidal activity against Escherichia coli ATCC 25922 preincubated 16 to 20 hrs followed by subculturing and measured after over night; type: functional; procedure, shortened: as §1
[19] = test system: Staphylococcus aureus; experiment: Bactericidal activity against Staphylococcus aureus ATCC 29213 preincubated 16 to 20 hrs followed by subculturing and measured after over night; type: functional; procedure, shortened: as §1
[20] = Inhibition of CYP450 (unknown origin); type: ADME, Homo sapiens
[21] = test system: Staphylococcus aureus; experiment: Bactericidal activity against methicillin-resistant Staphylococcus aureus ATCC 43300 assessed as reduction in bacterial growth at > 8 time of MIC concentration preincubated up to 24 hrs followed by subculturing and measured after 20 hrs by time-kill assay; type: functional, organism-based; conditions: time hrs <=44

Sequence of Cytochrome P450 3A4 (P08684 whole entry): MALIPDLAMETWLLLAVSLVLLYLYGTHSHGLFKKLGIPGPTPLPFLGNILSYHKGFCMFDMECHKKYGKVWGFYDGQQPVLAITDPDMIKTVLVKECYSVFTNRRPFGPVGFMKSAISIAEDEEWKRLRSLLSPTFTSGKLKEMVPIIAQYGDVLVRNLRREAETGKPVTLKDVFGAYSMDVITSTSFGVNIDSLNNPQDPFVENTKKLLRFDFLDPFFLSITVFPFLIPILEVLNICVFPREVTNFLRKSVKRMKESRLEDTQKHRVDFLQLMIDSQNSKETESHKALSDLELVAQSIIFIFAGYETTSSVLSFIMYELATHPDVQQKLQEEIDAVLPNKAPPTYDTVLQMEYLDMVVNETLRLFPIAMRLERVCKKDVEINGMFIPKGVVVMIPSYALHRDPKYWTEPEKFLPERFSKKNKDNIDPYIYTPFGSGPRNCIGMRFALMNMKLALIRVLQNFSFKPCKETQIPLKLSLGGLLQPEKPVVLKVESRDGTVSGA

Row | Compound | MBC [1] | PAE [3] | Ratio [4] | PAE [9] | MIC [10] | MBC [11] | MBC [12] | MIC [13] | MIC [15] | MIC [16] | MIC [17] | MBC [18] | MBC [19] | also measured
1 | C=C[C@]1(C)C[C@@H](OC(=O)CSc2ccccc2NC(=O)Cn2cc(CN(C)C)nn2)[C@]2(C)[C@H](C)CC[C@]3(CCC(=O)[C@H]32)[C@@H](C)[C@@H]1O | 0.5 µg/mL (≈ 0.767 µM) | 2.74 h | 1 | 2.03 h | 0.25 µg/mL (≈ 0.384 µM) | 0.5 µg/mL (≈ 0.767 µM) | 0.5 µg/mL (≈ 0.767 µM) | 0.25 µg/mL (≈ 0.384 µM) | > 32 µg/mL | 0.5 µg/mL (≈ 0.767 µM) | 0.25 µg/mL (≈ 0.384 µM) | > 32 µg/mL | 0.25 µg/mL (≈ 0.384 µM) | IC50 [2]: 6.15 µM; Activity [5]: Non-Toxic; Activity [6]: 1.71 log10CFU/g; Activity [7]: 99.9%; survival at 30 mg/kg [8]: 50%; Activity [14]: Active
2 | C=C[C@]1(C)C[C@@H](OC(=O)CSc2ccccc2NC(=O)Cn2cc(CN(CC)CC)nn2)[C@]2(C)[C@H](C)CC[C@]3(CCC(=O)[C@H]32)[C@@H](C)[C@@H]1O | 1 µg/mL (≈ 1.47 µM) | 1.84 h | 1 | 1.81 h | 0.5 µg/mL (≈ 0.735 µM) | 0.5 µg/mL (≈ 0.735 µM) | 0.5 µg/mL (≈ 0.735 µM) | 0.25 µg/mL (≈ 0.368 µM) | > 32 µg/mL | 0.5 µg/mL (≈ 0.735 µM) | 0.25 µg/mL (≈ 0.368 µM) | > 32 µg/mL | 0.25 µg/mL (≈ 0.368 µM) | Activity [7]: 99.9%; Activity [14]: Active
3 | CC[C@]1(C)C[C@@H](OC(=O)CSc2nnc(N)[nH]2)[C@]2(C)[C@H](C)CC[C@]3(CCC(=O)[C@H]32)[C@@H](C)[C@@H]1O [AZAMULIN] |  |  |  |  |  |  |  |  |  |  |  |  |  | IC50 [20]: 0.12 µM
4 | C=C[C@]1(C)C[C@@H](OC(=O)CSc2ccccc2NC(=O)Cn2cc(CN3CCN(c4ccc([N+](=O)[O-])cc4)CC3)nn2)[C@]2(C)[C@H](C)CC[C@]3(CCC(=O)[C@H]32)[C@@H](C)[C@@H]1O | 0.5 µg/mL (≈ 0.614 µM) |  | 1 |  | 0.25 µg/mL (≈ 0.307 µM) | 0.25 µg/mL (≈ 0.307 µM) | 0.25 µg/mL (≈ 0.307 µM) | 0.125 µg/mL (≈ 0.154 µM) | > 32 µg/mL | 0.25 µg/mL (≈ 0.307 µM) | 0.125 µg/mL (≈ 0.154 µM) | > 32 µg/mL | 0.125 µg/mL (≈ 0.154 µM) | Activity [21]: Active
5 | C=C[C@]1(C)C[C@@H](OC(=O)CSc2ccccc2NC(=O)Cn2cc(CN3CCCCC3)nn2)[C@]2(C)[C@H](C)CC[C@]3(CCC(=O)[C@H]32)[C@@H](C)[C@@H]1O | 0.5 µg/mL (≈ 0.723 µM) |  | 1 |  | 0.5 µg/mL (≈ 0.723 µM) | 1 µg/mL (≈ 1.45 µM) | 2 µg/mL (≈ 2.89 µM) | 0.5 µg/mL (≈ 0.723 µM) | > 32 µg/mL | 1 µg/mL (≈ 1.45 µM) | 0.5 µg/mL (≈ 0.723 µM) | > 32 µg/mL | 0.5 µg/mL (≈ 0.723 µM) | 
6 | C=C[C@]1(C)C[C@@H](OC(=O)CSc2ccccc2NC(=O)Cn2cc(CN3CCN(c4ccccc4OC)CC3)nn2)[C@]2(C)[C@H](C)CC[C@]3(CCC(=O)[C@H]32)[C@@H](C)[C@@H]1O | 2 µg/mL (≈ 2.5 µM) |  | 1 |  | 1 µg/mL (≈ 1.25 µM) | 4 µg/mL (≈ 5.01 µM) | 1 µg/mL (≈ 1.25 µM) | 0.5 µg/mL (≈ 0.626 µM) | > 32 µg/mL | 1 µg/mL (≈ 1.25 µM) | 1 µg/mL (≈ 1.25 µM) | > 32 µg/mL | 2 µg/mL (≈ 2.5 µM) | 
7 | C=C[C@]1(C)C[C@@H](OC(=O)CSc2ccccc2NC(=O)Cn2cc(CN3CCN(c4cccc(Cl)c4)CC3)nn2)[C@]2(C)[C@H](C)CC[C@]3(CCC(=O)[C@H]32)[C@@H](C)[C@@H]1O | 2 µg/mL (≈ 2.49 µM) |  | 1 |  | 2 µg/mL (≈ 2.49 µM) | 4 µg/mL (≈ 4.98 µM) | 4 µg/mL (≈ 4.98 µM) | 2 µg/mL (≈ 2.49 µM) | > 32 µg/mL | 2 µg/mL (≈ 2.49 µM) | 1 µg/mL (≈ 1.24 µM) | > 32 µg/mL | 1 µg/mL (≈ 1.24 µM) | 
8 | C=C[C@]1(C)C[C@@H](OC(=O)CSc2ccccc2NC(=O)Cn2cc(CN3CCN(c4ccc(Cl)cc4)CC3)nn2)[C@]2(C)[C@H](C)CC[C@]3(CCC(=O)[C@H]32)[C@@H](C)[C@@H]1O | 4 µg/mL (≈ 4.98 µM) |  | 1 |  | 2 µg/mL (≈ 2.49 µM) | 2 µg/mL (≈ 2.49 µM) | 1 µg/mL (≈ 1.24 µM) | 0.5 µg/mL (≈ 0.622 µM) | > 32 µg/mL | 2 µg/mL (≈ 2.49 µM) | 1 µg/mL (≈ 1.24 µM) | > 32 µg/mL | 4 µg/mL (≈ 4.98 µM) | 
9 | C=C[C@]1(C)C[C@@H](OC(=O)CSc2ccccc2NC(=O)Cn2cc(CN3CCN(c4cccc([N+](=O)[O-])c4)CC3)nn2)[C@]2(C)[C@H](C)CC[C@]3(CCC(=O)[C@H]32)[C@@H](C)[C@@H]1O | 0.5 µg/mL (≈ 0.614 µM) |  | 1 |  | 0.25 µg/mL (≈ 0.307 µM) | 0.5 µg/mL (≈ 0.614 µM) | 0.25 µg/mL (≈ 0.307 µM) | 0.125 µg/mL (≈ 0.154 µM) | > 32 µg/mL | 0.25 µg/mL (≈ 0.307 µM) | 0.25 µg/mL (≈ 0.307 µM) | > 32 µg/mL | 0.25 µg/mL (≈ 0.307 µM) | Activity [21]: Active
10 | C=C[C@]1(C)C[C@@H](OC(=O)CSCCN(CC)CC)[C@]2(C)[C@H](C)CC[C@]3(CCC(=O)[C@H]32)[C@@H](C)[C@@H]1O [TIAMULIN] | 2 µg/mL (≈ 4.05 µM) | 2.04 h |  | 1.65 h | 1 µg/mL (≈ 2.03 µM) | 2 µg/mL (≈ 4.05 µM) | 1 µg/mL (≈ 2.03 µM) | 0.5 µg/mL (≈ 1.01 µM) |  | 1 µg/mL (≈ 2.03 µM) | 0.5 µg/mL (≈ 1.01 µM) |  | 1 µg/mL (≈ 2.03 µM) | Activity [6]: 0.77 log10CFU/g; survival at 30 mg/kg [8]: 20%
